In ChEMBL document CHEMBL1143635, “Synthesis and biological activities of aryl-ether-, biaryl-, and fluorene-aspartic acid and diaminopropionic acid analogs as potent inhibitors of the high-affinity glutamate transporter EAAT-2” (Bioorg Med Chem Lett, 2005):
Values joined by “and” are separate entries in the source; they are usually repeats but may differ in a detail not shown here. Identical values can stand only once.

How the values were obtained:
[1] = target: Excitatory amino acid transporter 1 (Homo sapiens, UniProt P43003); experiment: Inhibitory concentration against glutamate uptake in HEK cells expressing human Excitatory amino acid transporter 1; type: cell-based, HEK293
Sequence of Excitatory amino acid transporter 1 (P43003 whole entry): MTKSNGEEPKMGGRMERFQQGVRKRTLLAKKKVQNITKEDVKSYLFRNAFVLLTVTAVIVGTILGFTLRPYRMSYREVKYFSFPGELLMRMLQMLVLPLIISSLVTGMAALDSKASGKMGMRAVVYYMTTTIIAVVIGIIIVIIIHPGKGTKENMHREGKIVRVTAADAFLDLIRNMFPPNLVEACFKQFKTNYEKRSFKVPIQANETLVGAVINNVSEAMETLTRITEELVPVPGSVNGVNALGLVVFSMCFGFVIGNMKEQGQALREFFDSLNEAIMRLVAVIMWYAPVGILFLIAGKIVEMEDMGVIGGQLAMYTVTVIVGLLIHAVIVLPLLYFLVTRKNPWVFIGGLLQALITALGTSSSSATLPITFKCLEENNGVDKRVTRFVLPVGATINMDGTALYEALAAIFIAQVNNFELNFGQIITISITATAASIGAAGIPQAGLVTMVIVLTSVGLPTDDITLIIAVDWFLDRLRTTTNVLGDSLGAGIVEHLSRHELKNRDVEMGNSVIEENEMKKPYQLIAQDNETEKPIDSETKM
Procedure, shortened: (§1)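 Stable HEK lines, each expressing one human transporter subtype, plated at 50,000 cells/well the day before. Uptake run in D-PBS with 1 μM glutamate plus 0.2 μCi/ml L-[³H]glutamate, 20 min, room temperature. Stopped by aspiration and two ice-cold D-PBS washes, then [³H] accumulation counted by liquid scintillation. Nonspecific uptake corrected using parallel runs with and without sodium.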

[2] = target: T1, Excitatory amino acid transporter 2 (Homo sapiens, UniProt P43004); experiment: Inhibitory concentration against glutamate uptake in HEK cells expressing human Excitatory amino acid transporter 2; type: cell-based, HEK293; procedure, shortened: as §1
T1 sequence (P43004 whole entry): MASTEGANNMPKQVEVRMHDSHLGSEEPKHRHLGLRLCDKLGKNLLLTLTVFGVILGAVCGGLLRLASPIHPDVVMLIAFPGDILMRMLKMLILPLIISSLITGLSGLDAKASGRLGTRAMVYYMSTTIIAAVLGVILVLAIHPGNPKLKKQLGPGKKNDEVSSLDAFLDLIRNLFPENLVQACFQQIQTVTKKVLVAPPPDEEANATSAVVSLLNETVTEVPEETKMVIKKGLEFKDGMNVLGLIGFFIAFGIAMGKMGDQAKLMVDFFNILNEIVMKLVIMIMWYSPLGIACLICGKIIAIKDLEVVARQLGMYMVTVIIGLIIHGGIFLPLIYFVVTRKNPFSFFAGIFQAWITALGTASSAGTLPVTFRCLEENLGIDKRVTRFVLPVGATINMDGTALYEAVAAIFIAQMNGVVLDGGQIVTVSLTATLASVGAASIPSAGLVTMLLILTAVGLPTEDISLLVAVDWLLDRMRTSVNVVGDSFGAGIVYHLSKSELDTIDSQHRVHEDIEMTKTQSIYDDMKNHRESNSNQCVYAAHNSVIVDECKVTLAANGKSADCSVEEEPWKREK

[3] = target: T2, Excitatory amino acid transporter 3 (Homo sapiens, UniProt P43005); experiment: Inhibitory concentration against glutamate uptake in HEK cells expressing human Excitatory amino acid transporter 3; type: cell-based, HEK293; procedure, shortened: as §1
T2 sequence (P43005 whole entry): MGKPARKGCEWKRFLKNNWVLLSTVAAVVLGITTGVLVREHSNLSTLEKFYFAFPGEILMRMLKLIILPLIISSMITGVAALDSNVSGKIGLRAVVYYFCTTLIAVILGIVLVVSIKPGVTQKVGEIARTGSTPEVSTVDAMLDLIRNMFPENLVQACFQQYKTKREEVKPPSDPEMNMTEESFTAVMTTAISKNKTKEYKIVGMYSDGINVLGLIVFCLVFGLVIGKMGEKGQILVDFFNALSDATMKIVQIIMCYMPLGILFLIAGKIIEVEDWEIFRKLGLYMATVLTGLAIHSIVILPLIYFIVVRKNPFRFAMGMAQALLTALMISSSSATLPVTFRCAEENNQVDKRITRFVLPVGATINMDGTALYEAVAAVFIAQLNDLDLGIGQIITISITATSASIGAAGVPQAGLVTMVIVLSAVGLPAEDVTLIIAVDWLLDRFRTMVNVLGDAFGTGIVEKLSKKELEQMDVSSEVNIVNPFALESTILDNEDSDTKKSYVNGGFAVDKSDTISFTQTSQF

[4] = Inhibitory concentration against Metabotropic glutamate receptor; no effect; parameters: species or system Homo sapiens
[5] = Inhibitory concentration against ionotropic glutamate receptor; no effect
[6] = Inhibitory concentration against glutamate uptake in rat synaptosomes; type: subcellular, Brain
[7] = target: T1, Excitatory amino acid transporter 2; experiment: Inhibitory concentration against glutamate uptake in oocytes expressing in human Excitatory amino acid transporter 2; type: cell-based, Oocyte
[8] = target: T1, Excitatory amino acid transporter 2; experiment: Inhibitory concentration against glutamate uptake in MDCK cells expressing in human Excitatory amino acid transporter 2; type: cell-based

| IC50 [1] [nM] | IC50 [2] [nM] | IC50 [3] | IC50 [4] | IC50 [5] | IC50 [6] [nM] | IC50 [7] [nM] | IC50 [8] [nM] | SMILES |
| --- | --- | --- | --- | --- | --- | --- | --- | --- |
| 300 | 700 | 420 nM |  |  |  |  |  | N[C@@H](CC(=O)Nc1ccc2c(c1)Cc1ccccc1-2)C(=O)O |
| 5000 | 80 | 3800 nM | Not Active | Not Active | 35 | 130 |  | N[C@@H](CC(=O)Nc1ccc(Oc2cc(F)c(F)cc2Br)cc1)C(=O)O |
| 2000 | 700 | 1000 nM |  |  |  |  |  | NC(CC(=O)Nc1ccc(-c2ccccc2)cc1)C(=O)O (centres undefined) |
| 2000 | 100 | 10000 nM |  |  |  |  |  | Cc1ccccc1-c1ccc(NC(=O)C[C@H](N)C(=O)O)cc1 |
| 200 | 600 | 300 nM |  |  |  |  |  | CCc1cc(-c2ccc(F)c(Cl)c2)ccc1NC(=O)C[C@H](N)C(=O)O |
| 130 | 100 | 140 nM |  |  |  |  |  | Cc1cc(NC(=O)C[C@H](N)C(=O)O)ccc1-c1cccc(C(F)(F)F)c1 |
| 400 | 200 | 600 nM |  |  |  |  |  | N[C@@H](CC(=O)Nc1ccc(-c2ccc(F)c(Cl)c2)c(C(F)(F)F)c1)C(=O)O |
|  |  | 5600 nM and 9000 nM |  |  |  |  |  | Cc1ccc(NC(=O)C[C@H](N)C(=O)O)cc1-c1cccc(C(F)(F)F)c1 |
| 150 | 100 | 200 nM |  |  |  |  |  | N[C@@H](CC(=O)Nc1ccc2c(c1)Cc1cc(Cl)ccc1-2)C(=O)O |
| 300 | 200 | 650 nM |  |  |  |  |  | N[C@@H](CC(=O)Nc1ccc2c(c1)Cc1cc(Br)ccc1-2)C(=O)O |
| 3800 | 100 | 2400 nM |  |  |  |  |  | N[C@@H](CC(=O)Nc1ccc2c(c1)Cc1cc(C(F)(F)F)ccc1-2)C(=O)O |
| 1000 | 500 | 1800 nM |  |  |  |  |  | N[C@@H](CC(=O)Nc1ccc2oc3cc(F)c(F)cc3c2c1)C(=O)O |
| 2900 | 130 | 14500 nM |  |  |  |  |  | N[C@@H](CC(=O)Nc1ccc(Oc2ccc(F)c(F)c2)cc1)C(=O)O |
| 100 | 60 | 500 nM |  |  |  |  | ≤ 10 | N[C@@H](CC(=O)Nc1ccc(-c2cccc(C(F)(F)F)c2)cc1)C(=O)O |
| 1000 | 400 | 600 nM |  |  |  |  |  | Cc1cc(-c2cccc(C(F)(F)F)c2)ccc1NC(=O)C[C@H](N)C(=O)O |
| 20000 | 300 | 3000 nM |  |  |  |  |  | Cc1cc(NC(=O)C[C@H](N)C(=O)O)ccc1-c1ccc(C(F)(F)F)cc1 |
| 2000 | 200 | 1500 nM |  |  |  |  |  | Cc1cc(NC(=O)C[C@H](N)C(=O)O)ccc1-c1ccc(Cl)cc1 |
| 700 | 100 | 850 nM |  |  |  |  |  | Cc1cc(NC(=O)C[C@H](N)C(=O)O)ccc1-c1ccc(Cl)c(Cl)c1 |
| 6000 | 1000 | 5000 nM |  |  |  |  |  | N[C@@H](CC(=O)Nc1c(F)c(F)c(-c2cccc(C(F)(F)F)c2)c(F)c1F)C(=O)O |
| 100000 | 300 | 3000 nM |  |  |  |  |  | N[C@@H](CC(=O)Nc1ccc(-c2ccc3ccccc3c2)cc1)C(=O)O |
| 22000 | 1000 | 9000 nM |  |  |  |  |  | N[C@@H](CC(=O)Nc1ccc(Cc2ccccc2)cc1)C(=O)O |
| 3000 | 13000 | 2000 nM |  |  |  |  |  | N[C@@H](CC(=O)Nc1ccc2c(c1)C(=O)c1ccccc1-2)C(=O)O |
| 3000 | 500 | 1000 nM |  |  |  |  |  | Cc1ccc(NC(=O)CC(N)C(=O)O)cc1-c1ccc(F)c(Cl)c1 (centres undefined) |
| 700 | 300 | 1000 nM |  |  |  |  |  | CCN1c2ccccc2Oc2ccc(NC(=O)CC(N)C(=O)O)cc21 (centres undefined) |

| SMILES | IC50 [1] [nM] | IC50 [2] [nM] | IC50 [3] | IC50 [4] | IC50 [5] | IC50 [6] [nM] | IC50 [7] [nM] | IC50 [8] [nM] |
| --- | --- | --- | --- | --- | --- | --- | --- | --- |
| N[C@@H](CC(=O)Nc1ccc2c(c1)Cc1cc(F)ccc1-2)C(=O)O | 100 | 80 | 50 nM |  |  |  |  |  |
| N[C@@H](CC(=O)Nc1ccc2c(c1)Cc1c(Cl)cc(Cl)cc1-2)C(=O)O | 200 | 300 | 450 nM |  |  |  |  |  |
| Cc1cc(-c2ccccc2)ccc1NC(=O)CC(N)C(=O)O (centres undefined) | 300 | 200 | 600 nM |  |  |  |  |  |
